MrgX1 antagonist: human MrgX1 receptor antagonism, primary screen. B-score at 10 µM. MRGX1-HEK293 calcium flux, Fluo-4, BAM8-22 antagonism; active compounds read low. 1.3% of 310,000 active;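 active = calcium-response B-score plate-corrected more than 3 library SD below zero, starting fluorescence within 5 deviations, no agonist response on first addition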;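 also: peak minus trough fluorescence over baseline after final BAM8-22 challenge near maximal dose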
Target sequence (Q96LB2 whole entry, looked up): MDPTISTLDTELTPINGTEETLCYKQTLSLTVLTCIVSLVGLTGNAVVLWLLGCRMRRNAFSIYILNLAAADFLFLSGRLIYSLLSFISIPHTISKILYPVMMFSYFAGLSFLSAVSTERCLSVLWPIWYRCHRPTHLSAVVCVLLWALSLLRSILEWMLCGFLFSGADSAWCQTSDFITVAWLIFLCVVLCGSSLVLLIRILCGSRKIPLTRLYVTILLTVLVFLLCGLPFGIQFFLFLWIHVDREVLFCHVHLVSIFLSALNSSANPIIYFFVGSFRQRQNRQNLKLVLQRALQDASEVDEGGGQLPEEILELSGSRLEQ
RGS4 pot: RGS4 potentiation or activation; HEK293 M3R/inducible RGS4, carbachol calcium flux Fluo4; active compounds read low; AID 463111; B-score at 10 µM; 0.92% of 310,000 active;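 active = B-score of the integrated calcium signal more than 4 SD below the library mean, with starting fluorescence not abnormally high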;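 also: negative B-score means reduced calcium response which marks RGS4 activation or potentiation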
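Detection: kinetic calcium fluorescence imaging with Fluo4-AM dye, 2 µM / Material: HEK293 cells with stable M3R and inducible RGS4 / Schedule: recording 10 s baseline at 1 Hz, 100 s post-agonist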
MrgX1 PAM: allosterically activates human MrgX1 receptor signaling; AID 588675; MrgX1-HEK293, Fluo-4 calcium flux, FDSS; active compounds read high; B-score at 10 µM; 0.63% of 310,000 active; Q96LB2;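 active = plate-corrected calcium response at least 3 library SD above typical, normal starting fluorescence, not activating the receptor alone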;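 also: compound read alongside a low EC10 to EC30 dose of BAM8-22 agonist; peak minus trough fluorescence over baseline measured at the second addition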
MrgX1 ag: agonists of human MrgX1 receptor. MrgX1-HEK293 cells, Fluo-4 calcium fluorescence, agonist mode; active compounds read high. B-score at 10 µM. 0.44% of 310,000 active. Q96LB2;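 active = calcium response B-score plate-corrected fluorescence ratio at least 3 library SD, with starting fluorescence B-score inside 5 SD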
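Test system: HEK293 cells stably expressing human MrgX1 receptor; amount: 15,000 cells per well; doses: compound delivered in addition one of three; times: overnight plating before 1 h dye loading; detection: Fluo-4 NW calcium-flux fluorescence, kinetic read; read-out basis: B-scored fluorescence response ratio; controls: positive and negative controls per plate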
RGS4 inh: human RGS4 inhibition; B-score at 10 µM; P49798; HEK293 M3R/RGS4 inducible, Fluo-4 calcium flux; active compounds read high; triggered by carbachol at its EC20; 0.45% of 310,000 active;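 active = B-score, a plate-corrected calcium signal, over three deviations above library mean, with baseline fluorescence within five deviations of library mean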;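 also: RGS4 expression induced by doxycycline in cells with stable M3 receptor; B-score is computed from the integrated fluorescence ratio over baseline after carbachol; higher B-score means a larger calcium signal and so more RGS4 inhibition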
Target sequence (P49798 whole entry, looked up): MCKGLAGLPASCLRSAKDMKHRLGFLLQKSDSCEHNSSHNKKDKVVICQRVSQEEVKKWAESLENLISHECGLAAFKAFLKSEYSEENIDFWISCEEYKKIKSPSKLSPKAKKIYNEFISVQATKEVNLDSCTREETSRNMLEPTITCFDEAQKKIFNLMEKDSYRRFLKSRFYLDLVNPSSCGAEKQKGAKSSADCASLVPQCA
Each line names hits and unclear results; the compound was inactive in the other large screens. The list is not random: actives were taken first. Their share in the collection is about 3.5%.

O=C(N=Nc1c(O)[nH]c2ccc(F)cc12)C1COc2ccccc2O1 (configuration not stated)	none
Cc1ccc2cc(C=O)c(Cl)nc2c1	MrgX1 PAM 7.34
O=C(Cn1cnc2ccccc2c1=O)Nc1ccccc1N1CCOCC1	none
C[C@H](NC(=O)C1CCN(S(=O)(=O)c2ccccc2)CC1)C(=O)NCc1ccco1	none
COC(=O)C1CCCCN1C(=O)c1ccc2oc(Cc3ccccc3)nc2c1 (configuration not stated)	MrgX1 antagonist -5.3
O=C(O)C[C@@H](CNC(=O)COc1ccc2ccc(=O)oc2c1)c1ccc(Cl)cc1	none
O=S(=O)(Nc1ncn[nH]1)c1ccc2ccccc2c1	none
CCOc1ccc(OCC)c(NC(=O)CN2CCC(NC(=O)c3cccc(F)c3)CC2)c1	none
CCN(CC)c1ccc(C=C2C(=O)OC(C)(C(C)(C)C)OC2=O)cc1 (configuration not stated)	MrgX1 ag 56
CC(CN1CCCCC1)NC(=O)c1cc(-c2ccccn2)nc2ccc(Cl)cc12 (configuration not stated)	none
Cc1cc(C)c2nc3sc(C(=O)N4CCOCC4)c(N)c3cc2c1	MrgX1 ag 49
COc1cc2[nH]c(C(=O)N3CCc4ccccc43)cc2c(OC)c1OC	none
O=c1cc(N2CCCCC2)c(-c2ccccc2)nn1Cc1cccc(Cl)c1	none
COc1ccc(/C(C)=N/NC(=O)c2ccncc2)cc1	none
CS(=O)(=O)N1CCN(C(=O)C2c3ccccc3Oc3ccccc32)CC1	RGS4 pot -7.48
O=C(NC(C(=O)c1ccccc1)N1CCOCC1)c1ccccc1 (configuration not stated)	none
COc1ccc(/C=C2\SC(=O)NC2=S)cc1OC	MrgX1 ag 62.8
COc1ccc(/C=C2\C(=N)N3N=C(CC(=O)N4CCCCC4)SC3=NC2=O)cc1	MrgX1 ag 38
O=C(Nc1ccc(Br)c(C(F)(F)F)c1)c1ccccc1	none
CCN(CC)CCNC(=O)c1c(C)n(-c2ccccc2)c2cc(Br)c(OC)cc12	MrgX1 antagonist -7.3
Cc1ccc(C(=O)c2oc3ccc(Cl)cc3c2NC(=O)CN2CCN(C)CC2)cc1	none
CCCCC(C(=O)O)C(C)CC(=O)NNC(=O)c1ccco1 (configuration not stated)	none
CCCCN(CCCC)C(=O)C1CC=CCC1C(=O)O (configuration not stated)	MrgX1 antagonist -5.9
CN1CCN(C(=O)CCCN2C(=O)/C(=C/c3cccc(Br)c3)SC2=S)CC1	RGS4 pot -7.2 (no result: MrgX1 antagonist, MrgX1 PAM, MrgX1 ag)
COc1cccc(C2=CC(c3ccccc3)n3ncnc3N2)c1 (configuration not stated)	MrgX1 PAM 15
O=C(NNS(=O)(=O)c1cc(Cl)c(Cl)cc1Cl)c1cccnc1	MrgX1 antagonist -9.2
Cc1cnc(CNC(=O)CC2C(=O)NCCN2Cc2cccc(F)c2F)cn1 (configuration not stated)	none
N#C/C(=C\c1ccc(Cl)cc1)c1nc2ncccc2[nH]1	MrgX1 PAM 19
CCC(C)[C@H]1CNCCN1CCc1cc(C(F)(F)F)cc(C(F)(F)F)c1 (some centres not stated)	none
CN1[C@@H]2CC[C@H]1CC(OC(=O)C(CO)c1ccccc1)C2 (some centres not stated)	RGS4 pot -7.01
CC(Sc1nnc2c(n1)[nH]c1ccccc12)C(=O)N(C)C1CCCCC1 (configuration not stated)	MrgX1 antagonist -7.2
COc1ccc(OCC(=O)N2CCN(C(=O)COc3ccc(Br)cc3)CC2)cc1	MrgX1 antagonist -4.8
CCN(CC1CCCN(CCc2cccc(F)c2)C1)C(=O)c1cc(C)oc1C (configuration not stated)	none
S=C(NCCC(c1ccccc1)c1ccccc1)Nc1ccc(Cl)cc1	RGS4 pot -7.9
C#CCOCCOCCOCCNc1nc(N2CCN(C(=O)CCCCCCCCCCNC(=O)[C@H]([C@@H](C)CC)n3cc(CCCCN=C(N)N)nn3)CC2)nc(N2CCN(C(=O)CCCCCCCCCCNC(=O)[C@H](CCCCN)n3cc(C)nn3)CC2)n1	MrgX1 ag 122 (no result: RGS4 pot, RGS4 inh)
CCc1cc2c3c(c(=O)oc2cc1O)CCCC3	MrgX1 antagonist -5.5
COc1ccc(S(=O)(=O)N(C)CC(=O)NCCC2=CCCCC2)cc1OC	MrgX1 antagonist -5.9
N#CC1(CCCN2CCCCC2)c2ccccc2CCc2ccccc21	none
COc1ccc(C(=O)CSc2nnc(CCc3ccccc3)n2-c2ccccc2)cc1	MrgX1 antagonist -6.4
CN(C)CCOC1c2ccccc2C=Cc2ccccc21	RGS4 pot -7.1
CCCN(CCC)CCCNC(=S)Nc1ccc2nc(N3CCN(C)CC3)cc(C)c2c1	MrgX1 ag 29
O=[N+]([O-])c1ccc(/C([O-])=C(/C(=S)NCc2ccco2)[n+]2ccccc2)cc1	none
COc1cc(/C=N/NC(=O)c2ccccn2)ccc1OC(=O)c1ccc(Br)cc1	none
CCCOC(=O)c1ccc(Oc2cn[nH]c2-c2ccc(OC)cc2O)cc1	RGS4 pot -7.5
CCOC(=O)C1CN(S(=O)(=O)c2cccs2)c2ccc(CC(=O)OC)cc2O1 (configuration not stated)	none
COc1cc(/C=C2\SC(=O)N(CC(=O)Nc3ccccc3F)C2=O)cc(Cl)c1O	MrgX1 antagonist -6.2
O=C(c1ccco1)N1CCN(c2ncnc3sc4c(c23)CCC4)CC1	RGS4 pot -7.2
CC(=O)Nc1cccc(C(=O)/C=C/c2ccc(/C=C/C(=O)c3cccc(NC(C)=O)c3)cc2)c1	RGS4 inh 4.75
O=C(CSc1nnc(-c2cccs2)o1)N1CCc2ccccc21	none
CC(C)CNC(=O)CN(c1ccccc1)S(=O)(=O)c1ccccc1[N+](=O)[O-]	none
CCOc1ccc(C2C=C(c3ccc(C)cc3)Nc3ncnn32)cc1 (configuration not stated)	MrgX1 ag 29.9
CC1(c2nnc(-c3ccccc3)o2)CC(c2ccc([N+](=O)[O-])cc2)=NO1 (configuration not stated)	none
O=C1COc2ccc(C(=O)C[n+]3cccc(O)c3)cc2N1	none
COc1cc(/C=N/NC(N)=O)ccc1OC(=O)c1cccs1	MrgX1 PAM 9.5
Nc1nc(NCC2CCCO2)nc(Nc2ccc(Cl)cc2)c1[N+](=O)[O-] (configuration not stated)	MrgX1 PAM 6.83
COc1ccc(-c2csc3ncnc(N4CCN(c5ccccc5[N+](=O)[O-])CC4)c23)cc1	RGS4 pot -7.3
COc1ccc(C)cc1NC(=O)CCNC(=O)Cn1cnc2ccccc2c1=O	none
Cn1cc(/C=C(\C(=O)O)C(C(=O)O)=C2CCCCC2)c2ccccc21	MrgX1 antagonist -4.8
CO/N=C/C(=N\Nc1cc(OC)cc(OC)c1)C(=O)c1ccccc1	MrgX1 antagonist -5.42
NC(=Nc1ccccc1)Nc1ccccc1	RGS4 pot -8.5, MrgX1 ag 84
CCOCCCNC(=O)c1cccc(OC2CCN(S(C)(=O)=O)CC2)c1	none

High-throughput results: PubChem, Johns Hopkins Ion Channel Center
